According to ChEMBL document CHEMBL1129751, “2-Iminopiperidine and other 2-iminoazaheterocycles as potent inhibitors of human nitric oxide synthase isoforms” (J Med Chem, 1996):

How the values were obtained:
Nitric oxide synthase 3 = target: T1, Nitric oxide synthase 3 (Homo sapiens, UniProt P29474); test: Inhibitory activity against human Endothelial nitric oxide synthase
T1 sequence (P29474 whole entry): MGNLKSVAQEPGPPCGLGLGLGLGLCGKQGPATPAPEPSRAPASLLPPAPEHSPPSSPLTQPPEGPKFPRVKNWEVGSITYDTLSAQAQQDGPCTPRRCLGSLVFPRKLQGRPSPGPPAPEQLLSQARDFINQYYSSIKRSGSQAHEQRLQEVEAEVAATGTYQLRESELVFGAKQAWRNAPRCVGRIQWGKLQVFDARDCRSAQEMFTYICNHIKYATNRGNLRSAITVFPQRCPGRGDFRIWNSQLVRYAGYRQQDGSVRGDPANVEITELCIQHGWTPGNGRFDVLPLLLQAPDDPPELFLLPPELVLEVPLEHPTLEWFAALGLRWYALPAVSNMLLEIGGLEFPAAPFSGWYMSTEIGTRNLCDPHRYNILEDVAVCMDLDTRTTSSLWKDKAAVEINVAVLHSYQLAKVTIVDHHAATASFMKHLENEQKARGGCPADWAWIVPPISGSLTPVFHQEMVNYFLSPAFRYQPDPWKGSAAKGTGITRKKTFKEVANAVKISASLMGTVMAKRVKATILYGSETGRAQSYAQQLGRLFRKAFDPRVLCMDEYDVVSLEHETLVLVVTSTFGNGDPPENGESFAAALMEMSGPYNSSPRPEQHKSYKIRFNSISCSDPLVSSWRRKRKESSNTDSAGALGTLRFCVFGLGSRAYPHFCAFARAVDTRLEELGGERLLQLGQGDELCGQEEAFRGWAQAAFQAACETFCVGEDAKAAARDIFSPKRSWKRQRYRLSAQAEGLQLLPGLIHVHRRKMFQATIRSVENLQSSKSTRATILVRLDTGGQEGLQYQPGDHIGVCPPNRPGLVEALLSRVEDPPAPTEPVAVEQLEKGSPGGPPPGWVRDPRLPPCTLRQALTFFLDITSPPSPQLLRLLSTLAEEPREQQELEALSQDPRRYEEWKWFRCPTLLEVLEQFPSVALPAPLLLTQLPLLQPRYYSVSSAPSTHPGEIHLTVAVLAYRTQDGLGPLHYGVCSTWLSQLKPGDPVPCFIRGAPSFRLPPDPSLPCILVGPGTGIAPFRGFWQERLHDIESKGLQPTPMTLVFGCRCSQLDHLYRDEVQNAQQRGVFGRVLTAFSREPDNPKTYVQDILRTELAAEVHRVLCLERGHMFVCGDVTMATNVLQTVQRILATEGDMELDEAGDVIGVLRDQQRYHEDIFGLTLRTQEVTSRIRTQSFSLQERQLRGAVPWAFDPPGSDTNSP
Method in brief: (§1)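 Recombinant human enzymes expressed in Sf9 cells by baculovirus and partially purified on DEAE-Sepharose from soluble extracts. Assay in 50 mM Tris pH 7.6 with BSA, DTT, CaCl2, FAD, tetrahydrobiopterin, NADPH, 30 µM final L-arginine with L-[2,3-3H]arginine. Endothelial form also given 40 nM calmodulin. 15 min at 37 °C, stopped with EGTA buffer. [3H]citrulline isolated on cation exchange and counted. IC50 from eight concentrations, at least duplicate.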

[1] = target: Nitric oxide synthase, inducible (Homo sapiens, UniProt P35228); test: Inhibitory activity against human inducible nitric oxide synthase; method in brief: as §1
Nitric oxide synthase, inducible, sequence (P35228 whole entry): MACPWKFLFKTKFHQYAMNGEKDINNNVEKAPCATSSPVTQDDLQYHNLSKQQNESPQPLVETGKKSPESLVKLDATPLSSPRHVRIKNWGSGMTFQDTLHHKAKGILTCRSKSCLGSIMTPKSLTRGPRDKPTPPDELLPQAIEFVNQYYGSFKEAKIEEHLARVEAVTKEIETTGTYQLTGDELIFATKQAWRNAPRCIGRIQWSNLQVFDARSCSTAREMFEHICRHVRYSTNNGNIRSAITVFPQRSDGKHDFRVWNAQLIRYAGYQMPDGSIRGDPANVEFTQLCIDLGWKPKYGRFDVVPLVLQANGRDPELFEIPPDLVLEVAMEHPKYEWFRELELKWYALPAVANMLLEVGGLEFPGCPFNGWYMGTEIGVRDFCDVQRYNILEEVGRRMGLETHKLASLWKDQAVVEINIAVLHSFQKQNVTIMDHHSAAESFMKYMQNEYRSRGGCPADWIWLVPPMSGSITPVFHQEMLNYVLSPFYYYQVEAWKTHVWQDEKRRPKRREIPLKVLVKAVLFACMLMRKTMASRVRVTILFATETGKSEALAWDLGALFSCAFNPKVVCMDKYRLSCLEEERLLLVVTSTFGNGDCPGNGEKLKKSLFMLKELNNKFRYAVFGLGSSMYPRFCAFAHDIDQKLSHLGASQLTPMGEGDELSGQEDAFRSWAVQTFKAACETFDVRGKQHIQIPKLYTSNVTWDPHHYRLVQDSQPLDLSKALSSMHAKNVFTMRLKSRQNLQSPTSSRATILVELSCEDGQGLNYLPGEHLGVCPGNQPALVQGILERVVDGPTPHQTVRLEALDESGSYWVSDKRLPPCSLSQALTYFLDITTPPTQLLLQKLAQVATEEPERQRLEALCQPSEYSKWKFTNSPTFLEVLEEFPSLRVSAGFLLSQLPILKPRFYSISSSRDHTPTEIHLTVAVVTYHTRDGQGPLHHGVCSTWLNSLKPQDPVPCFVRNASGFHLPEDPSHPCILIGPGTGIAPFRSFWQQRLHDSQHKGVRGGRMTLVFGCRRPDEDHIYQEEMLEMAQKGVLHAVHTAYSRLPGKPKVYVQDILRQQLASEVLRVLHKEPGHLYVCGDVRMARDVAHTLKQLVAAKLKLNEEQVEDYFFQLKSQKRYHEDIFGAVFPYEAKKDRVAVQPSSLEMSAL

Nitric oxide synthase 1 = Nitric oxide synthase 1 (Homo sapiens, UniProt P29475); test: Inhibitory activity against human Neuronal nitric oxide synthase
Nitric oxide synthase 1, sequence (P29475 whole entry): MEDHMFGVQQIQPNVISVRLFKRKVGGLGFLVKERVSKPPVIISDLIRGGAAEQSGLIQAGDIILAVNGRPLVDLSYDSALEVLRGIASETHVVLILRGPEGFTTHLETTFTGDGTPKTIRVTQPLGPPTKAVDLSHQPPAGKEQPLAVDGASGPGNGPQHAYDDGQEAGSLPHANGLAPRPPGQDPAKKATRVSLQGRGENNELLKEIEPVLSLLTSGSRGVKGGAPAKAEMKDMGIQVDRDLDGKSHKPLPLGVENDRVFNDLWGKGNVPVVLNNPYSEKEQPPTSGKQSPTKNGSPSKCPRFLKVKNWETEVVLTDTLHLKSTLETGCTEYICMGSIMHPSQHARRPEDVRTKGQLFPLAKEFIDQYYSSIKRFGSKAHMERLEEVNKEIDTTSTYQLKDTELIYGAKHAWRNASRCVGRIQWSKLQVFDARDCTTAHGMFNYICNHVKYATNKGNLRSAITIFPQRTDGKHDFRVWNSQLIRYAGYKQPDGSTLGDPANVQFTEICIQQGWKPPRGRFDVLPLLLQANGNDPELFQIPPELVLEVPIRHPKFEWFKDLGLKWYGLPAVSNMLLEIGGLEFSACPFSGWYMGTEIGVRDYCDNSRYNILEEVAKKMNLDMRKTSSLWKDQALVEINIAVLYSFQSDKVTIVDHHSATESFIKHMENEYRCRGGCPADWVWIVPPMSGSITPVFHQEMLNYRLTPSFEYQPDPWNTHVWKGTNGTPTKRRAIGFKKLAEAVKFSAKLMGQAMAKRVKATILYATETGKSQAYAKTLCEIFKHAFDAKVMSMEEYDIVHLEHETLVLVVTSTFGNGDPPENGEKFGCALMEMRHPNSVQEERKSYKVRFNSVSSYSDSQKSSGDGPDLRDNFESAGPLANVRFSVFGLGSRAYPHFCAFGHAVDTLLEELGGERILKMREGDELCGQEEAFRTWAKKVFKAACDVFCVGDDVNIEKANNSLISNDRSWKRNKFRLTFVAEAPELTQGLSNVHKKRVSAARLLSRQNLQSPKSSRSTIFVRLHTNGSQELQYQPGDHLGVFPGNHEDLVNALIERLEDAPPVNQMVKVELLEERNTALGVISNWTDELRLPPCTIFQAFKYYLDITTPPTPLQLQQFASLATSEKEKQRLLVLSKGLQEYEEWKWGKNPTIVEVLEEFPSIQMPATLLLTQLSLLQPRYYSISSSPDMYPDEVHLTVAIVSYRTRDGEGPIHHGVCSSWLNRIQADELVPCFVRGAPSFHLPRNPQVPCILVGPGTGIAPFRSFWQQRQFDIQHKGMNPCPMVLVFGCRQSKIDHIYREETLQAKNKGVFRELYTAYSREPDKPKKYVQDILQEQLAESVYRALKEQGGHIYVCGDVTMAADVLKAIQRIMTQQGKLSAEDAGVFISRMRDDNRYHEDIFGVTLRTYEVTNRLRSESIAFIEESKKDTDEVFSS

[2] = Selectivity is defined as the ratio of the IC50(hecNOS) to IC50(hiNOS)
Method in brief: (§2)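 Ratio of IC50 for the endothelial or neuronal isoform to IC50 for the inducible isoform. All three recombinant human enzymes were assayed by [3H]arginine-to-[3H]citrulline conversion at 30 µM final L-arginine, 37 °C for 15 min. Both constitutive isoforms had 40 nM calmodulin. Each compound tested at eight concentrations.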

[3] = Selectivity is defined as the ratio of the IC50(hncNOS) to IC50(hiNOS); method in brief: as §2

SMILES | IC50 (Nitric oxide synthase 3) [µM] | IC50 [1] [µM] | IC50 (Nitric oxide synthase 1) [µM] | Selectivity [2] | Selectivity [3]
NC1=NCCCCCC1 | 59 | 10 | 10 |  | 
CC(=N)NCCCC[C@H](N)C(=O)O [L-NIL] | 138 | 4.6 | 61 | 30 | 13
NC1=NCCCN1 | 87 | 25 | 17 | 3.5 | 0.7
N=C1CCCCN1 | 4.7 | 1 |  |  | 
NC1=NCCCCC1 | 16 | 2 | 3.5 | 8 | 1.8
NC1=NCCC1 | 93 | 26 | 20 | 3.6 | 0.8
NC1=NCCCS1 | 7.1 | 2.9 | 3.2 | 2.4 | 1.1
N/C1=N/CCCCCC1 |  |  |  | 5.9 | 1
NC1=NCCCO1 | 8.2 | 1.8 | 3.7 | 4.6 | 2.1
N/C1=N/CCCCCCC1 |  |  |  | 9.2 | 0.7
N=C1CCCCCCCN1 | 90 | 9.8 | 6.8 |  | 
